Screens (PubChem)
SUMO1 PPI mod – modulators of SUMO1 protein-protein interactions, primary screen, biochemical, uHTS. AID 602429, 2012. inhibition, % at 20 µM. Small ubiquitin-related modifier 1 (Homo sapiens), P63165. SUMO1 binding to a labelled peptide, TR-FRET, 1 h. 360,000 compounds, 0.33% hits; in the data active = inhibition above about 37%
Target sequence (P63165 whole entry, looked up): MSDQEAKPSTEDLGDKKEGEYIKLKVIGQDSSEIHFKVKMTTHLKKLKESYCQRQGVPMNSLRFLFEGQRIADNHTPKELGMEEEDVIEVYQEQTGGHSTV
DNMT1 inh – human DNMT1 methyltransferase inhibitors, primary screen, biochemical, molecular beacon, fluorescence, HinP1I cleavage, uHTS | inhibition (reported as % activation of signal), % at 10 µM | 360,000 compounds, 0.83% hits | AID 588458, 2011; in the data active = inhibition above about 50%
Scp1 inh – Scp-1 phosphatase inhibitors, primary screen, biochemical, colorimetric, uHTS | Carboxy-terminal domain RNA polymerase II polypeptide A small phosphatase 1 (Homo … | Recombinant Scp1, phosphopeptide, malachite green phosphate absorbance | inhibition, % at 20 µM | 340,000 compounds, 0.88% hits | AID 493091, 2011;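 active = inhibition above about 50% at 20 µM, limit read from the data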
Target sequence (Q9GZU7 76-261 limits assumed): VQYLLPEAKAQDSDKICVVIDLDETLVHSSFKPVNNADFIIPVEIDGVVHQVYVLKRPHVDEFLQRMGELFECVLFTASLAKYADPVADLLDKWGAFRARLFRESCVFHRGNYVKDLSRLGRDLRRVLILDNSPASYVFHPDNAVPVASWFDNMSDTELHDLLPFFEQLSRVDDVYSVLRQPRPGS
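Test system: SCP-1 catalytic domain; Buffer or medium: Acidic Tris acetate buffer with magnesium and detergent; Also added: Phosphorylated 17-residue peptide substrate; Compound: single 20 µM dose, 1% DMSO; Schedule: enzyme reaction 45 min at room temperature, colour 5 min, stabilisation 30 min; Signal: Phosphate-binding colour reagent, absorbance read at 630 nm.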
LMPTP block – LMPTP phosphatase inhibitors, primary screen, biochemical, fluorescence intensity, uHTS. Low molecular weight phosphotyrosine protein phosphatase (Homo sapiens), P24666. recombinant LMPTP-A, OMFP fluorogenic substrate. inhibition, % at 20 µM. 360,000 compounds, 0.22% hits;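 active = compounds that cut the enzyme signal by at least half of the control window in the single-dose screen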
Target sequence (P24666 whole entry, looked up): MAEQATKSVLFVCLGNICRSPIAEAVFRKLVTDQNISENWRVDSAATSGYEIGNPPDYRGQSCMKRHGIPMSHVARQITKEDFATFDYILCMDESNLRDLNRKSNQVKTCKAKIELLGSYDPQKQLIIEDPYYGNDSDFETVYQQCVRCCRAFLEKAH
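Test system: LMPTP-A, protein tyrosine phosphatase of low molecular weight; Input: 0.625 nM enzyme; Incubation: 50 min dark incubation at room temperature; Signal: endpoint fluorescence intensity from OMFP dephosphorylation; Read-out basis: % inhibition versus control wells.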
STEP block – STEP phosphatase inhibitors, primary screen, biochemical, fluorescence intensity, uHTS. inhibition, % at 20 µM. Tyrosine-protein phosphatase non-receptor type 5 (Homo sapiens), P54829. 360,000 compounds, 0.25% hits. AID 588621, 2011. recombinant STEP, OMFP fluorogenic substrate;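 active = inhibition at 20 µM, scaled per plate between control wells, above about 37%, limit read from the data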
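Assay system: isolated STEP enzyme / Timing: 20 min at room temperature, dark / Doses: 20 µM, 1% DMSO / Technique: fluorescence intensity, excitation 480 nm, emission 540 nm / Reagent: fluorogenic phosphatase substrate OMFP at 25 µM final / Measure: percent inhibition scaled to no-enzyme and uninhibited-enzyme controls, plate-pattern corrected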
Large screens that a line does not name were inactive. Most compounds without a hit are left out; they make up all but 1.8% or so of the library.

Brc1ccc(C2Nc3cccc4cccc(c34)N2)s1	DNMT1 inh 55
CC(=O)Nc1sc2c(c1-c1nc3ccccc3s1)CN(C(C)C)CC2	DNMT1 inh 78
O=C1C(=C(I)I)c2ccccc2-c2ccccc21	SUMO1 PPI mod 36, DNMT1 inh 115
Cc1nn(CC(=O)N(C)C)c(C)c1S(=O)(=O)N1CCOCC1	none
O=C(COc1ccccc1)N1N=C(c2cccnc2)CC1(O)C(F)(F)F (configuration not stated)	none
COc1ccc(N(CC(=O)NCc2cccs2)S(=O)(=O)c2ccc(C(C)=O)cc2)cc1	none (no result: Scp1 inh)
CCc1ccc(/C=C2/SC(=S)N(CCCC(=O)Nc3ccccc3C(=O)O)C2=O)cc1	none
Cc1onc(-c2ccccc2)c1C(=O)OCC(=O)NC(C)c1ccc(Cl)cc1 (configuration not stated)	none
Cc1ccc(NC(=O)Cn2c(O)c(N=NC(N)=O)c3ccccc32)cc1	none
COc1ccc(Cl)cc1/C=N/NC(=O)c1c(-c2ccccc2)noc1C	SUMO1 PPI mod 53.4
CC(CCC(C)C(C)(C)C)[C@@H]1CC[C@H]2C3C[C@H](OS(O)(=S)=S)[C@H]4C[C@H](OS(O)(=S)=S)[C@@H](OS(O)(=S)=S)C[C@]4(C)[C@H]3CC[C@]12C (some centres not stated) (tested in a mixture with another compound)	SUMO1 PPI mod 45, LMPTP block 81
O=C(O)c1ccc2c(c1)[C@@H]1C=CC[C@@H]1[C@H](c1ccccn1)N2	DNMT1 inh 111.3
CCCCCCCCCCCC1N=C(N)NC(CCCO)=C1C(=O)OC (configuration not stated)	SUMO1 PPI mod 103
CCCOc1ccc(C(=O)NC(=S)N2CCN(c3cc4c(cc3F)c(=O)c(C(=O)O)cn4CC)CC2)cc1	none
O=C(C[C@H]1CC[C@H]2[C@@H](COC[C@@H](O)CN2S(=O)(=O)c2ccc(F)cc2)O1)N[C@@H]1CCN(Cc2ccccc2)C1	none (no result: DNMT1 inh, Scp1 inh, STEP block)
CCSC(=O)N=Nc1ccc(O)cc1	none
CN(C)CCNC(=O)C(=O)NCC1CCCN1S(=O)(=O)c1cccs1 (configuration not stated)	none
NC(=O)c1ccsc1NC(=O)c1cc(=O)c2ccccc2o1	SUMO1 PPI mod 63
O=C(O)CCCNc1cc(N2CCN(C(=O)c3ccco3)CC2)c2noc3c2c1C(=O)c1ccccc1-3	SUMO1 PPI mod 54, Scp1 inh 78, STEP block 45
CCOc1ccc2nc(N3C(=O)C(O)=C(C(=O)c4ccco4)C3c3ccco3)sc2c1 (configuration not stated)	none
O=C(NCc1cccnc1)c1cc(C2CCCCN2S(=O)(=O)c2cccs2)on1 (configuration not stated)	none (no result: Scp1 inh)
CCOc1ccc(C2C(C(=O)c3ccc(C)o3)=C(O)C(=O)N2c2cc(C)on2)cc1OC (configuration not stated)	none
Cc1ccc(C)c(S(=O)(=O)Nc2cc(SCC(=O)O)c(O)c3ccccc23)c1	SUMO1 PPI mod 91.0
COc1ccc(S(=O)(=O)N2CCN(CC(=O)c3ccc(O)c(O)c3)CC2)cc1	LMPTP block 70
Oc1c(N=Nc2nn[nH]n2)ccc2ccccc12	SUMO1 PPI mod 50.1 (no result: Scp1 inh)
O=C(COC(=O)c1ccc[n+]([O-])c1)Nc1ccc([N+](=O)[O-])cc1Cl	none
Cc1cc(C)c2nc(C)cc(N/N=C/c3ccc(O)cc3)c2c1	DNMT1 inh 61.9, LMPTP block 69.1
C[C@@H](CN1C(=O)C(=O)NC[C@@H]1Cc1ccc(O)cc1)NC(=O)Cc1ccccc1	SUMO1 PPI mod 42.2
COc1ccc(C(=O)Nc2cc(C)nn2-c2ccc(C)cc2)cc1	none
COc1ccc(Br)cc1C(=O)NC(=S)Nc1ccc(Cl)c(C(=O)O)c1	none
COc1cc(C(=O)OCC(=O)N2CCNC2=O)cc(Cl)c1OC	none
CCCn1c(SCC(=O)NCc2ccccc2)n[nH]c1=O	none
Cc1cc(C(=O)COC(=O)c2cc(O)c3ccccc3c2O)c(C)n1CC1CCCO1 (configuration not stated)	Scp1 inh 74
NC(=O)c1ccsc1NC(=O)COC(=O)c1cc(=O)[nH]c2ccccc12	SUMO1 PPI mod 49
Clc1ccc(NNc2ccnc3cc(Cl)ccc23)cc1	none
O=c1oc(-c2ccc(O)c(O)c2)cc2cccc(O)c12	none
O=C(CN1CCN(S(=O)(=O)c2ccc(Cl)cc2)CC1)c1ccc(O)c(O)c1	LMPTP block 59
Nc1nc(SCC(=O)c2cc3ccccc3o2)n[nH]1	SUMO1 PPI mod 40
C[C@@H]1CN([C@H](C)CO)C(=O)CCCn2cc(nn2)CO[C@H]1CN(C)C(=O)Nc1ccnc(N2CCOCC2)c1	SUMO1 PPI mod 108 (no result: Scp1 inh)
O=C(CC1C[C@H](C(=O)N2CCOCC2)[C@@]2(CCC3CCCC3)c3[nH]c4ccccc4c3CCN2C1=O)NCCC1=CCCCC1 (some centres not stated)	none
Cc1ccc2nc(-c3ccccc3)c(-c3ccccc3)nc2c1	none
Cn1cc(Cl)c(C(=O)Nc2nc3ccccc3s2)n1	none
CC1CC(=O)c2c(cc3c(-c4c(O)cc(O)c5c(O)c6c(cc45)OC(C)CC6=O)c(O)cc(O)c3c2O)O1 (configuration not stated)	SUMO1 PPI mod 64, DNMT1 inh 81
Cc1ccc2nc(SCC(=O)Nc3ccc(Cl)cc3)nc(=O)n2c1	SUMO1 PPI mod 86
Cc1nc(CSc2nsc(/C=C/N(C)C)c2C#N)cs1	none
CCn1cc(C(=O)O)c(=O)c2cc(F)c(N3CCN(C(=S)NC(=O)c4ccccc4F)CC3)cc21	LMPTP block 70
CCC(C)[C@H](NS(=O)(=O)c1ccc(F)cc1Br)C(=O)OC (some centres not stated)	none
CCc1ccc(C(=O)C(C)OC(=O)Cc2n[nH]c(=O)c3ccccc23)cc1 (configuration not stated)	none
CCCCn1nc(NC(=O)COC)c2cc3ccc(C)cc3nc21	Scp1 inh 52
COc1ccccc1C(=O)OCCc1ccccc1	none
O=C1c2ccc3c4c(ccc(c24)C(=O)N1c1ccc(O)cc1)C(=O)N(c1ccc(O)cc1)C3=O	SUMO1 PPI mod 88.2
Oc1ccc(NCc2ccccc2OCc2ccccc2)cc1	SUMO1 PPI mod 57
CCOC(=O)c1c2c(n(C)c1C)C(=O)C(=O)c1ccc(Br)cc1-2	DNMT1 inh 88
Cc1cc(C)c(S(=O)(=O)c2ccccc2)c(OC(=O)c2c(Cl)cc(Cl)cc2Cl)n1	SUMO1 PPI mod 41.6
COc1ccccc1-c1cc(C(=O)Nc2cccnc2Cl)no1	SUMO1 PPI mod 47
NNC(=O)c1cc2cc3ccccc3nc2s1	none
